For 13 compounds, Activity, Ki and inhibition results are on record in ChEMBL document CHEMBL1140153, “Structure-activity relationships of truncated D- and l-4'-thioadenosine derivatives as species-independent A3 adenosine receptor antagonists” (J Med Chem, 2008).

The pKi is −log10 of the Ki, conventionally taken in molar units. What is called inhibition is the drop in the measured response relative to a control, in per cent.

Experiment [1] has as its target T1, Adenosine receptor A3 (Homo sapiens) (UniProt P0DMS8).
T1 sequence (whole entry): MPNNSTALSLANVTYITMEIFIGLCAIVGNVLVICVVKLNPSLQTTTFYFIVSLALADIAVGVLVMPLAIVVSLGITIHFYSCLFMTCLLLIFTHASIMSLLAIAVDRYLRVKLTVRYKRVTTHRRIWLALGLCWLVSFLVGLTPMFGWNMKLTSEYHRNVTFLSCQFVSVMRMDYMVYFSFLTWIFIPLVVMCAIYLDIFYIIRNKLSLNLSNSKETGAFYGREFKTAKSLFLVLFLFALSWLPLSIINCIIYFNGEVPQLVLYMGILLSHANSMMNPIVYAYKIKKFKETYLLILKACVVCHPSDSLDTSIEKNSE
Description: Antagonist activity at human adenosine A3 receptor expressed in CHO cells assessed as inhibition of forskolin-stimulated cAMP production at 10 uM relative to (2S,3S,4R,5R)-5-(6-(3-iodobenzylamino)-9H-purin-9-yl)-3,4-dihydroxy-N-methyl-tetrahydrothiophene-2-carboxamide. It is filed as functional, cell-based. Further details: scale not given: the % may be the effect or the level left. The essentials:
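CHO cells stably expressing human A3 AR; forskolin-stimulated cAMP production measured with test compound at 10 μM; response given as mean percentage of a full A3 agonist's effect, n = 1–3.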
(In general: cAMP levels reflect the balance of adenylyl cyclase and phosphodiesterase activity.)

The target in experiment [2] is T2, Adenosine receptor A3 (Rattus norvegicus, UniProt P28647).
T2 sequence (P28647 whole entry): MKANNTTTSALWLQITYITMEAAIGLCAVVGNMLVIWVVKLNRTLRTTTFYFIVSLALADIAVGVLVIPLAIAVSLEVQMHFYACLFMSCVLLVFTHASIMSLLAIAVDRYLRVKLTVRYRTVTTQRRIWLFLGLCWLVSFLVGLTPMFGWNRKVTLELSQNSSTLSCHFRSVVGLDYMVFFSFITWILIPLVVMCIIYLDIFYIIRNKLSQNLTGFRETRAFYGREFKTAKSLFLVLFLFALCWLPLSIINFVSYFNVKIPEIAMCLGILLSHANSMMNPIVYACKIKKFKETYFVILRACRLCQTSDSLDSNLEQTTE
Description: Displacement of [125I]I-AB-MECA from rat adenosine A3 receptor expressed in CHO cells. Format: cell-based.

The target of a further experiment is T3, Adenosine receptor A1 (Homo sapiens, UniProt P30542).
T3 sequence (P30542 whole entry): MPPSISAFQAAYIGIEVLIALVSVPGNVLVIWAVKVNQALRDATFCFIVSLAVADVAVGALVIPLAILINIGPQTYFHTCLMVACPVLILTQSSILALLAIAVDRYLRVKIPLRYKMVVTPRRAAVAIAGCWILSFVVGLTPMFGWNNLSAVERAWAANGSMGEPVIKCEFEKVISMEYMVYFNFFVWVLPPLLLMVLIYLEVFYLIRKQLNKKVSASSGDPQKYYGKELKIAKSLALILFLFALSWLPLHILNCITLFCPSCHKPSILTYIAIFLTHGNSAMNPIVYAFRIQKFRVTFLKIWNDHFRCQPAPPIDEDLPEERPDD
Description: Displacement of [3H]CCPA from human adenosine A1 receptor expressed in CHO cells. Format: cell-based. On the technique in general: Loss of bound radioactivity is the signal in a displacement assay; it reports binding, not function.

Experiment [3] addresses T4, Adenosine receptor A3 (Homo sapiens, UniProt P0DMS8).
T4 sequence (P0DMS8 whole entry): T1 sequence (whole entry)
Description: Displacement of [125I]I-AB-MECA from human adenosine A3 receptor expressed in CHO cells. Format: cell-based.

Experiment [4] deals with T5, Adenosine receptor A2b (Homo sapiens) (UniProt P29275).
T5 sequence (whole entry): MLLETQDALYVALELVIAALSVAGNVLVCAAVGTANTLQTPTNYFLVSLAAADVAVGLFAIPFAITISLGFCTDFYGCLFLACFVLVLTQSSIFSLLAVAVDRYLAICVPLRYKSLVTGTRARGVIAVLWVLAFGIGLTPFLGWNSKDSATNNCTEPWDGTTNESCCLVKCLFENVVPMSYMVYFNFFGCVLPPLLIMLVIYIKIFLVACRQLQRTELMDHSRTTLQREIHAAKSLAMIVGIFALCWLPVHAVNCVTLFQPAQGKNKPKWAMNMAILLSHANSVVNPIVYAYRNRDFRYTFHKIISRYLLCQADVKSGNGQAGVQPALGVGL
Description: Antagonist activity at human adenosine A2B receptor by cAMP assay. Format: functional.

Experiment [5] addresses T5, Adenosine receptor A2b (Homo sapiens). Description: Agonist activity at human adenosine A2B receptor by cAMP assay. Format: functional.
Experiment [6] concerns the target T1, Adenosine receptor A3 (Homo sapiens). Description: Displacement of [125I]I-AB-MECA from human adenosine A3 receptor expressed in CHO cells at 10 uM. Format: cell-based. In short, it runs like this: (§1)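 Membranes (20 μg protein) from CHO cells stably expressing human or rat A3 AR were incubated with 0.5 nM [125I]I-AB-MECA and increasing ligand concentrations in 50 mM Tris-HCl pH 7.4 with 10 mM MgCl2 for 60 min at 25 °C. Nonspecific binding was set with 10 μM NECA. Filtration through GF/B, washed ×3 with ice-cold buffer, γ-counting.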

Experiment [7] deals with T6, Adenosine receptor A1 (Homo sapiens) (UniProt P30542).
T6 sequence (whole entry): T3 sequence (P30542 whole entry)
Nature of the experiment: Displacement of [3H]CCPA from human adenosine A1 receptor expressed in CHO cells at 10 uM. It is filed as cell-based. In short, it runs like this:
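Human A1 AR CHO membranes (40 μg/tube) were incubated with 1 nM [3H]CCPA in 50 mM Tris-HCl pH 7.4 with 10 mM MgCl2 for 60 min at 25 °C; 10 μM NECA defined nonspecific binding; GF/B filtration.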

The target of experiment [8] is Adenosine receptor A2a (Homo sapiens) (UniProt P29274). Nature of the experiment: Displacement of [3H]CGS-21680 from human adenosine A2A receptor expressed in HEK293 cells at 10 uM. Format: cell-based. In short, it runs like this: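 Human A2A AR HEK-293 membranes (20 μg/tube) with [3H]CGS21680 in 50 mM Tris-HCl pH 7.4 with 10 mM MgCl2, 60 min at 25 °C; nonspecific binding with 10 μM NECA; GF/B filtration.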
Adenosine receptor A2a (Homo sapiens), sequence (P29274 whole entry): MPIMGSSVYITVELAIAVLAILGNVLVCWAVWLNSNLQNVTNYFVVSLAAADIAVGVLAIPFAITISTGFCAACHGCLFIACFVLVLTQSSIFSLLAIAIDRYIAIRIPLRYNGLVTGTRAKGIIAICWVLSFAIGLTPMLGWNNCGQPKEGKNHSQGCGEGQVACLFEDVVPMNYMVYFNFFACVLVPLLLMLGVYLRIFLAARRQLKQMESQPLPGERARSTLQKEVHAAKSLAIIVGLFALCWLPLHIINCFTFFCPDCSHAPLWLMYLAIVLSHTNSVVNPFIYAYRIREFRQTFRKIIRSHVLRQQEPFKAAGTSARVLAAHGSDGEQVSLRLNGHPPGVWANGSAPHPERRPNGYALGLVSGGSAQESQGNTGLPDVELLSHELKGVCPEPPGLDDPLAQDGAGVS

In experiment [9] the target is T7, Adenosine receptor A3 (Rattus norvegicus) (UniProt P28647).
T7 sequence (whole entry): T2 sequence (P28647 whole entry)
Description: Displacement of [125I]I-AB-MECA from rat adenosine A3 receptor expressed in CHO cells at 10 uM. It is filed as cell-based. The essentials: as §1

pKi: −log10 of the molar value. The source made the active and inactive calls. The rule behind the calls is not given here. Where only a bound is given, the exact number is not on record here.

Consider `O[C@@H]1[C@H](O)CS[C@H]1n1cnc2c(NCc3cccc(Br)c3)nc(Cl)nc21`, for which the Activity in experiment [1] is less than 10%.

On to `O[C@@H]1[C@H](O)CS[C@H]1n1cnc2c(NCc3cccc(I)c3)ncnc21`, for which the Activity in experiment [1] was less than 10%.

Take `CNC(=O)[C@H]1S[C@@H](n2cnc3c(NCc4cccc(I)c4)ncnc32)[C@H](O)[C@@H]1O`: the pKi on Adenosine receptor A3 [2] is 8.73; on Adenosine receptor A1, 7.76; at Adenosine receptor A3 [3], 9.60. In addition, in experiment [1], the outcome was Active.

The compound `O[C@@H]1[C@H](O)CS[C@H]1n1cnc2c(NCc3cccc(Cl)c3)ncnc21` gave a pKi on Adenosine receptor A3 [2] of 7.77. Besides, in experiment [1], the Activity was less than 10%.

With `O[C@@H]1[C@H](O)CS[C@H]1n1cnc2c(NCc3cccc(I)c3)nc(Cl)nc21`, the result in experiment [4] and in experiment [5] was inactive. Besides, the Activity in experiment [1] is less than 10%.

As for `O[C@@H]1[C@H](O)CS[C@H]1n1cnc2c(NCc3cccc(F)c3)ncnc21`, on Adenosine receptor A3 [2], the pKi was 7.01. The Activity in experiment [1] is less than 10%.

In the case of `O[C@H]1[C@@H](O)CS[C@@H]1n1cnc2c(NCc3cccc(Br)c3)nc(Cl)nc21`, the inhibition came to 12.6% in experiment [6], 6.1% in experiment [7] and 45.7% in experiment [8]. Besides, the Activity in experiment [1] is less than 10%.

In turn, `O[C@@H]1[C@H](O)CS[C@H]1n1cnc2c(NCc3cccc(Br)c3)ncnc21` had a pKi on Adenosine receptor A3 [2] of 8.20. The Activity in experiment [1] is less than 10%.

As for `CNc1ncnc2c1ncn2[C@@H]1SC[C@@H](O)[C@H]1O`, the pKi on Adenosine receptor A1 is 5.97; at Adenosine receptor A3 [3], 8.32. Further, the inhibition was found to be 28% in experiment [9] and 22% in [8]. In addition, the Activity in experiment [1] is less than 10%.

On to `O[C@@H]1[C@H](O)CS[C@H]1n1cnc2c(NCc3cccc(Cl)c3)nc(Cl)nc21`, for which, in experiment [1], the Activity was less than 10%.

For `O[C@H]1[C@@H](O)CS[C@@H]1n1cnc2c(NCc3cccc(I)c3)nc(Cl)nc21`, the results for the inhibition in experiment [6], in experiment [7] and in [8] were 18.4%, -8% and -0.95%, respectively. Moreover, the Activity in [1] is less than 10%.

On to `CNc1nc(Cl)nc2c1ncn2[C@@H]1SC[C@@H](O)[C@H]1O`, for which the Activity in experiment [1] was less than 10%.

For the compound `O[C@@H]1[C@H](O)CS[C@H]1n1cnc2c(NCc3cccc(F)c3)nc(Cl)nc21`, in experiment [1], the Activity was less than 10%.
